Assay results published in ChEMBL document CHEMBL4261642, “Design, synthesis, and ex vivo evaluation of a selective inhibitor for retinaldehyde dehydrogenase enzymes” (Bioorg Med Chem, 2018).
Calls of active or inactive are those of the source. The rule behind the calls is not given here.

Columns and labels:
Retinal dehydrogenase 2 [1] = biological target: T1, Retinal dehydrogenase 2 (Gallus gallus, UniProt O93344); experiment: Inhibition of RALDH2 in choroidal cytosol fraction from 4 day recovering chick assessed as inhibition of ATRA synthesis pre-incubated for 20 mins followed by […] addition and measured after 30 mins by HPLC analysis
T1 sequence (O93344 whole entry): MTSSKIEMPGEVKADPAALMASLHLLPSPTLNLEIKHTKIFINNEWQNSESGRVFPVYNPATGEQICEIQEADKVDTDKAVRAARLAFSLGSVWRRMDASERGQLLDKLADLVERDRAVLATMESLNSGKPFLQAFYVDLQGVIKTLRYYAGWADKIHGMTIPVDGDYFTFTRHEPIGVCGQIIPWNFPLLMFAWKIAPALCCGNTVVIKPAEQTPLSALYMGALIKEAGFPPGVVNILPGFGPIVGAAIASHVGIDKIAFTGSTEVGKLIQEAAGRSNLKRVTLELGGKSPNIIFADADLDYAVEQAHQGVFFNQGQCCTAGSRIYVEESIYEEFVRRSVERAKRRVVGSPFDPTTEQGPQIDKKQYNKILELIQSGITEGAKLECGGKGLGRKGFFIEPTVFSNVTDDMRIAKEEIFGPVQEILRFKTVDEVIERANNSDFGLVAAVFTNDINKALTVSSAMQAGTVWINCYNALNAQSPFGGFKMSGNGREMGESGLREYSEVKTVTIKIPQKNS

[2] = biological target: T2, Retinal dehydrogenase 2 (Gallus gallus) (UniProt O93344); experiment: Inhibition of N-terminal His6-tagged recombinant chick RALDH2 expressed in Escherichia coli BL21(DE3) cells at 250 nM using RAL as substrate assessed as remaining activity incubated up to 80 mins in presence of all-trans-retinaldehyde folowed by substrate addition and measured after 30 mins in presence of NAD+ by fluorescence assay
T2 sequence (whole entry): T1 sequence (O93344 whole entry)
Outline: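 Chick RALDH2 (91 nM) pre-incubated with 250 nM inhibitor for 0–80 min at 37°C, alone or with 250 μM retinaldehyde or 250 μM NAD+. Reaction then started with the missing substrate and/or cofactor (250 μM retinaldehyde, 4 mM NAD), 30 min at 37°C. Fluorimetric NADH; % activity remaining. Triplicates.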

[3] = biological target: T3, Aldehyde dehydrogenase, mitochondrial (Homo sapiens, UniProt P05091); experiment: Inhibition of N-terminal His6-tagged recombinant human mitochondrial ALDH2 using propionaldehyde as substrate measured after 30 mins in presence of NADH by Morrison's plot analysis
T3 sequence (P05091 whole entry): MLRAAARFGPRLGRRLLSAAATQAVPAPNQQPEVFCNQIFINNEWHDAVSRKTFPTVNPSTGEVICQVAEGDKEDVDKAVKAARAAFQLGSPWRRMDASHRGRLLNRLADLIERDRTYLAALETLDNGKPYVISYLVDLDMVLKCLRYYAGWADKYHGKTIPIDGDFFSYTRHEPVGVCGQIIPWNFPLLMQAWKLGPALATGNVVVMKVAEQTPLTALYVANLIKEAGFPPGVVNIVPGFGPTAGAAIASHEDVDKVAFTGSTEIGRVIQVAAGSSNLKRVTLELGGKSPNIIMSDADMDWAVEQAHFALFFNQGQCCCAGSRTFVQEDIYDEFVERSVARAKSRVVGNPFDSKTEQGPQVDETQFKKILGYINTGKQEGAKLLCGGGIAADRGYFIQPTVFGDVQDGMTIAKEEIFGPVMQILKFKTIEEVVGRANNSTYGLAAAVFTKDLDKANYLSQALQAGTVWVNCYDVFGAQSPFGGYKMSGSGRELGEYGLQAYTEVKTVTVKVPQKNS

[4] = biological target: T2, Retinal dehydrogenase 2 (Gallus gallus); experiment: Inhibition of RALDH2 in choroidal cytosol fraction from control chick assessed as inhibition of ATRA synthesis at 0.1 to 6 uM pre-incubated for 20 mins followed by […] addition and measured after 30 mins by HPLC analysis
[5] = biological target: T2, Retinal dehydrogenase 2 (Gallus gallus); experiment: Inhibition of RALDH2 in choroidal cytosol fraction from 4 day recovering chick assessed as inhibition of ATRA synthesis at 0.1 to 6 uM pre-incubated for 20 mins followed by […] addition and measured after 30 mins by HPLC analysis
Outline: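 Choroid cytosol fractions (100,000 × g supernatant) from 4-day recovering chick eyes pre-incubated 20 min at 37°C with 0.01–6 μM inhibitor or DMSO. Reaction started with 4 mM NAD+ and 25 μM all-trans-retinaldehyde, 30 min at 37°C. ATRA extracted and quantified by reverse-phase HPLC (350 nm, MS). Two experiments, n = 3–5 each.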

[6] = biological target: T3, Aldehyde dehydrogenase, mitochondrial; experiment: Inhibition of N-terminal His6-tagged recombinant human mitochondrial ALDH2 using propionaldehyde as substrate preincubated for 20 mins to 1 hr followed by substrate addition and measured for 5 mins in presence of NADH by spectrophotometric assay
[7] = biological target: T2, Retinal dehydrogenase 2 (Gallus gallus); experiment: Inhibition of RALDH2 in living intact choroid isolated from normal chick eyes assessed as inhibition of ATRA synthesis after 24 hrs in presence of retinaldehyde and NAD+
[8] = biological target: T2, Retinal dehydrogenase 2 (Gallus gallus); experiment: Inhibition of N-terminal His6-tagged recombinant chick RALDH2 expressed in Escherichia coli BL21(DE3) cells up to 500 nM using RAL as substrate assessed as Kinact/Ki ratio preincubated up to 40 mins followed by substrate addition and measured after 30 mins in presence of NADH by fluorescence assay
Outline: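 Chick RALDH2 pre-incubated 10, 20 and 40 min with 0–500 nM inhibitor, then assayed with retinaldehyde/NAD+ by fluorimetric NADH. kobs taken from linear regression of log % activity remaining versus pre-incubation time. KI and kinact obtained by nonlinear regression of kobs versus inhibitor concentration.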

Retinal dehydrogenase 2 [9] = biological target: T1, Retinal dehydrogenase 2; experiment: Inhibition of N-terminal His6-tagged recombinant chick RALDH2 expressed in Escherichia coli BL21(DE3) cells using RAL as substrate preincubated for 20 mins followed by substrate addition and measured after 30 mins in presence of NADH by fluorescence assay
Outline: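 Purified His-tagged recombinant enzyme in dialysis buffer with 2 mM DTT. Amounts were chick RALDH1 2 μg (0.358 μM), chick RALDH2 0.5 μg (0.091 μM), chick RALDH3 2 μg (0.355 μM) and human RALDH2 1 μg (0.176 μM). Enzyme pre-incubated 20 min at 37°C with 0–10 μM inhibitor in DMSO. Reaction started with final 4 mM NAD+ in pyrophosphate pH 8.2 buffer plus 250 μM retinaldehyde, 30 min at 37°C. NADH read fluorimetrically (Ex/Em 540/590) against a standard curve. Triplicates, 3–5 experiments.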

[10] = biological target: T2, Retinal dehydrogenase 2 (Gallus gallus); experiment: Inhibition of N-terminal His6-tagged recombinant chick RALDH2 expressed in Escherichia coli BL21(DE3) cells at 25 nM using RAL as substrate assessed as remaining activity preincubated for 20 mins followed by compound washout by ultrafiltration and subsequent addition of substrate and measured after 30 mins in presence of NADH by fluorescence assay (reference value: 100.0 +/- 11.57%)
Outline: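 Chick RALDH2 (91 nM) pre-incubated 20 min with 0–50 nM inhibitor. Unbound inhibitor removed by ultrafiltration before adding 250 μM retinaldehyde and 4 mM NAD+, 30 min at 37°C. NADH measured fluorimetrically. Activity expressed as % of vehicle. Triplicates; one-way ANOVA with Bonferroni test.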

[11] = biological target: T2, Retinal dehydrogenase 2 (Gallus gallus); experiment: Inhibition of chick RALDH2 expressed in doxycycline-inducible HEK293 cells assessed as inhibition of ATRA synthesis at 0.05 uM after 24 hrs in presence of […]; format: cell-based

IC50 (Retinal dehydrogenase 2 [1]): 53.6 nM
inhibition [2]: Active
Ki [3]: Not Active
inhibition [4]: 92 to 99%
inhibition [5]: 70 to 96%
IC50 [6]: Not Active
inhibition [7]: inactive
Ratio [8]: 124000 M⁻¹ min⁻¹
IC50 (Retinal dehydrogenase 2 [9]): 55 nM
Activity [10]: 33%
inhibition [11]: 42%
SMILES: CC1=C(/C=C/C(C)=C/C=C/C(C)=C/C(=O)C(Cl)Cl)C(C)(C)CCC1
